High-throughput results (PubChem)
Shown are actives, neighbours in structure and some others; about 2.9% of the full set was active somewhere.
A3A deaminase = inhibitors of human APOBEC3A DNA deaminase. recombinant A3A, FAM/TAMRA ssDNA deamination fluorescence. inhibition, % at 20 µM. 330,000 tested, 0.41% active;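 active means at least 40% inhibition at 20 µM here, with at most 30% in a related deaminase screen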
NS3 helicase inh = HCV NS3 helicase inhibition; 290,000 tested, 0.56% active; AID 1800; NS3 helicase DNA unwinding, Cy5 molecular beacon fluorescence; inhibition, % at 10.9 µM;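 active means inhibition above the mean of all tested compounds plus 3 SD, set per campaign, cut at about 35% in these data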
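Test system: hepatitis C virus NS3 helicase domain fragment enzyme. Also added: annealed dual-labelled DNA beacon duplex, ATP-started. Timing: 60 min unwinding reaction at 25 °C after ATP addition. Technique: Cy5 fluorescence. Measure: % inhibition of unwinding.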
core dimer inh = HCV core protein dimerization inhibition | TR-FRET GST/Flag-core106 dimerization, 1536-well | inhibition, % at 5 µM | 300,000 tested, 0.33% active;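 active means inhibition above the mean of all tested compounds plus 3 SD, set per screening campaign, cut at about 45% in these data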
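Material: Tagged HCV core106 pair (GST and Flag) | Amount: GST-core106 13.5 nM, Flag-core106 17 nM | Medium: KF-containing HEPES buffer, pH 7.45, DTT, CHAPS, BSA | Reagent: Eu donor and XL665 acceptor anti-tag antibodies | Schedule: 4 h at 22.5 °C | Technique: Time-resolved FRET, ex 340 nm, em 617 and 671 nm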
APOBEC3G inh = APOBEC3G (human) deaminase inhibition. Q9HC16. recombinant A3G, ssDNA deamination FAM/TAMRA fluorescence. inhibition, % at 20 µM. 330,000 tested, 0.28% active;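 active means inhibition of at least 40% at 20 µM, with no more than 30% in the related APOBEC3A deaminase screen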
PRMT1 inh = blocks human protein arginine methyltransferase 1; inhibition, % at 2.79 µM; AID 652257; 370,000 tested, 1.3% active; Q99873; recombinant PRMT1, activity-based probe fluorescence polarization;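 active means inhibition above about 21% made by adding two undisclosed values, limit read from the data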
ABHD5 PLIN5 PPI = blocks binding of human ABHD5 to perilipin-5 | Q00G26+Q8WTS1 | Split G. princeps luciferase complementation, luminescence, 4 h | inhibition, % at 4 µM | 360,000 tested, 0.78% active;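 active means inhibition above the mean inhibition across every tested compound plus 3 SD, cut at about 22% in these data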
Target sequence (Q00G26 whole entry, looked up): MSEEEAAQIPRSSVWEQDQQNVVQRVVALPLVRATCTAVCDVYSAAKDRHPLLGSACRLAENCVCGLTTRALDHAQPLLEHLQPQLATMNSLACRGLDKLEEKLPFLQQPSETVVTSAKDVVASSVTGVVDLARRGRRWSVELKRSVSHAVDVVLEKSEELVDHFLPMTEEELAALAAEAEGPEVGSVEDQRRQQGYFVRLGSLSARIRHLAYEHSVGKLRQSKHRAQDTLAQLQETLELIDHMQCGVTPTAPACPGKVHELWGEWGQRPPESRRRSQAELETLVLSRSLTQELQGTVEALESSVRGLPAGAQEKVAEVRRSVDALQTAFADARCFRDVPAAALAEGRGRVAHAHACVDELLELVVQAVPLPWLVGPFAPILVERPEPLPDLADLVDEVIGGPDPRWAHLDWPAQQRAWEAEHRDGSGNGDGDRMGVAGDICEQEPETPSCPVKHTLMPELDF
Target sequence (Q8WTS1 whole entry, looked up): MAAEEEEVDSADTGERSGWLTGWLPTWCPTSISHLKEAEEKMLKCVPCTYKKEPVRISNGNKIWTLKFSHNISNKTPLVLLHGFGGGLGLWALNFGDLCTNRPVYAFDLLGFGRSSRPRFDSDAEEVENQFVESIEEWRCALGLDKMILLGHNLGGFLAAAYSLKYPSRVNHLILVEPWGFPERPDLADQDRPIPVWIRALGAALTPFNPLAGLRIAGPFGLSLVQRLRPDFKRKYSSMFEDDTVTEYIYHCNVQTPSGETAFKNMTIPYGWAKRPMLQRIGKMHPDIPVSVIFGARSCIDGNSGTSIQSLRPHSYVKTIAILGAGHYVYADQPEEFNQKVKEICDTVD
PRMT1 inh conf = PRMT1 (human) inhibition, FP confirmation. shares compounds with PRMT1 inh. recombinant His-PRMT1, activity-based probe fluorescence polarization. inhibition, % at 2.79 µM. 3,300 tested, 42% active;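 active means mean inhibition across replicates above the hit cutoff derived for the earlier primary screen, cut at about 22% in these data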
Large screens that a line does not name were inactive (follow-up assays come after a bar, where shown).

Cc1ccc(C)c(NC(=O)CCN2CCCCC2)c1	none
COc1cc(/C=C(\CC(=O)O)c2nc3ccccc3s2)cc(OC)c1O	none
O=C(CSc1nc2ncc(Cl)cc2[nH]1)N1CCC(Cc2ccccc2)CC1	none (no result: NS3 helicase inh, core dimer inh)
CCN(CC)c1ccc2cc(-c3nc(-c4ccc(OC)cc4)cs3)c(=O)oc2c1	PRMT1 inh 44.9 (no result: ABHD5 PLIN5 PPI) | PRMT1 inh conf 77.7
COC(=O)[C@]12C[C@H](CC(=O)NCCCCc3ccccc3)C(=O)N(Cc3ccco3)C1=C[C@H](C(C)(C)C)O[C@@H]2C	none (no result: A3A deaminase, NS3 helicase inh, core dimer inh, APOBEC3G inh, ABHD5 PLIN5 PPI)
O=C(CC(Nc1ccc(F)cc1)C(=O)OCC(=O)c1cccs1)c1ccccc1 (centres undefined)	PRMT1 inh 29 (no result: A3A deaminase, APOBEC3G inh) | PRMT1 inh conf inactive
CCCCc1nc(SCC(=O)N2CCOCC2)c2c(=O)n(C)c(=O)n(C)c2n1	none
Cc1ccc(N2C(=O)CC(Sc3cccs3)C2=O)cc1 (centres undefined)	PRMT1 inh 66.0 | PRMT1 inh conf 51.4
Oc1ccc2c(c1)OCC1(O)Cc3cc(O)c(O)cc3C21 (centres undefined)	PRMT1 inh 125.2 (no result: A3A deaminase, NS3 helicase inh, core dimer inh, APOBEC3G inh) | PRMT1 inh conf 119.4
O=C(CC(O)(CC(=O)OCc1ccccc1)C(=O)OCc1ccccc1)OCc1ccccc1	none (no result: A3A deaminase, NS3 helicase inh, core dimer inh, APOBEC3G inh)
CCN(CC)CCCn1c2c(c(SCC(=O)Nc3ccc(OC(F)(F)F)cc3)nc1=O)CCC2	none (no result: NS3 helicase inh)
CC1(C)Oc2ccc(C(=O)NC3CCCC3)cc2NC1=O	none (no result: A3A deaminase, NS3 helicase inh, core dimer inh, APOBEC3G inh, ABHD5 PLIN5 PPI)
S=c1[nH]nc(-c2ccco2)n1/N=C/C(Cl)=C/c1ccccc1	PRMT1 inh 25.6 | PRMT1 inh conf inactive
Cc1ccc(CS(=O)(=O)Cc2ccc(C(=O)NCc3ccccn3)o2)cc1	PRMT1 inh 33.7 | PRMT1 inh conf inactive
CC1CCC2C(=O)N(c3ccc(S(=O)(=O)c4ccccc4)cc3)C(=O)C2C1 (centres undefined)	PRMT1 inh 45 | PRMT1 inh conf inactive
CSCC[C@@H](CO)NC(=O)[C@H]1O[C@@H](n2ccc(=O)[nH]c2=O)[C@H](O)[C@@H]1O	none (no result: A3A deaminase, NS3 helicase inh, core dimer inh, APOBEC3G inh)
O=C(NC1CCCCC1)C(C1CC1)n1c(=O)c(-c2cc3ccccc3[nH]2)nc2ccccc21 (centres undefined)	none (no result: A3A deaminase, NS3 helicase inh, core dimer inh, APOBEC3G inh)
S=C(NC1CC1)SCc1ccco1	PRMT1 inh 47.9 (no result: NS3 helicase inh, core dimer inh) | PRMT1 inh conf inactive
Nc1cccnc1Sc1cc(Cl)cc(Cl)c1	PRMT1 inh 61.9 | PRMT1 inh conf inactive
O=C(CN1C(=O)NC2(CCCc3ccccc32)C1=O)NCC(F)(F)F (centres undefined)	none
Cc1ccc(/C=N/n2c(-c3cccc(Cl)c3)n[nH]c2=S)o1	PRMT1 inh 26.4 | PRMT1 inh conf inactive
O=C(O)c1ccccc1SC1CC(=O)N(c2cccc3ccccc23)C1=O (centres undefined)	PRMT1 inh 84 (no result: A3A deaminase, core dimer inh, APOBEC3G inh) | PRMT1 inh conf 51
COc1ccc(C2/C(=C(\O)c3ccc4c(c3)OCCO4)C(=O)C(=O)N2CCCn2ccnc2)cc1 (centres undefined)	none
CCc1nc2ccc(C(=O)N3CCN(C)CC3)cn2c1N(CCC(C)C)CCN(C)C	none (no result: A3A deaminase, NS3 helicase inh, core dimer inh, APOBEC3G inh)
CCCCCCCCc1nc(=S)[nH][nH]1	PRMT1 inh 27.1 | PRMT1 inh conf 36.6
COc1cccc(OC)c1OCCCN1CCC(Cc2ccccc2)CC1	none
CCN(CC)S(=O)(=O)c1cccc(-c2n[nH]c(=S)n2/N=C/c2ccc(OC(F)F)cc2)c1	PRMT1 inh 51.1 | PRMT1 inh conf 33.8
CC(=Nc1ccccc1)c1sc2ccccc2c1O	PRMT1 inh 33 | PRMT1 inh conf 32
Nc1c(C(=O)Nc2nc3ccccc3s2)sc2nc(-c3cccs3)ccc12	none (no result: PRMT1 inh)
CSC1=NC(C)(C)C=C(/C=C/c2ccc(Cl)cc2Cl)N1	none
CC1=C(C(=O)Nc2cccc(C(=O)NCc3ccccc3C)c2)SCCO1	none
O=C(CCC1CCCCC1)NCCS(=O)(=O)N1CCN(c2ccccc2)CC1	none (no result: NS3 helicase inh)
Cc1cc2c(=O)n(Cc3ccco3)c(SCC(=O)NCc3ccco3)nc2s1	PRMT1 inh 58 | PRMT1 inh conf inactive
CCCCCCn1c(-c2cccs2)n[nH]c1=S	PRMT1 inh 41.2 | PRMT1 inh conf inactive
